Measurements reported in publication PMC3712647 (European journal of medicinal chemistry, 2013).
Like-named read-outs stand apart in the source and are kept apart here.

Assays:
Renal = assay: NCI 60 five-concentration screen, renal subpanel; format: cell-based; conditions: Homo sapiens, 48 h, read-out: TGI Renal
full NCI 60 cell panel [1] = assay: NCI 60 five-concentration screen, panel mean; format: cell-based; conditions: Homo sapiens, 48 h; for GI50: read-out: GI50 MG-MID; for IC (TGI): read-out: TGI MG-MID; for CC50: read-out: LC50 MG-MID
Melanoma = assay: NCI 60 five-concentration screen, melanoma subpanel; format: cell-based; conditions: Homo sapiens, 48 h, read-out: TGI Melanoma
Leukemia = assay: cells; format: cell-based; conditions: Homo sapiens, 48 h, read-out: TGI Leukemia
Breast = assay: cells; format: cell-based; conditions: Homo sapiens, 48 h, read-out: TGI Breast
full NCI 60 cell panel [2] = assay: NCI 60 Cell One-Dose Screen; format: cell-based
NSCLC = assay: NCI 60 five-concentration screen, NSCLC subpanel; format: cell-based; conditions: Homo sapiens, 48 h, read-out: TGI NSCLC
Colon = assay: NCI 60 five-concentration screen, colon subpanel; format: cell-based; conditions: Homo sapiens, 48 h, read-out: TGI Colon
CNS = assay: cells; format: cell-based; conditions: Homo sapiens, 48 h, read-out: TGI CNS
Ovarian = assay: cells; format: cell-based; conditions: Homo sapiens, 48 h, read-out: TGI Ovarian
Prostate = assay: cells; format: cell-based; conditions: Homo sapiens, 48 h, read-out: TGI Prostate
Nox4 = Nox4 expression by Western blotting in B1647 cells; format: cell-based, human; conditions: 24 h treatment; 10 µM
In short: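 B1647 cells were treated 24 h, then lysed 15 min on ice (1% Igepal, 150 mM NaCl, 50 mM Tris–HCl, 5 mM EDTA, protease inhibitors, orthovanadate, pH 8.0). 40 µg protein/lane ran on 10% SDS-PAGE and was transferred to nitrocellulose (100 V, 90 min). Blots were blocked in 5% milk in TBS/Tween, probed overnight at 4 °C with anti-Nox4 and anti-β-tubulin, then HRP secondaries, with luminol detection.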

Nox4 in B1647 cells [3] = assay: Intracellular ROS after Nox2 silencing in B1647 cells; format: cell-based, human; conditions: siRNA against Nox2, 50 nM
Nox4 in B1647 cells [4] = assay: Intracellular ROS level; format: cell-based, human; conditions: 30 min treatment at 5 or 10 µM
In short: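 Human AML B1647 cells grown in IMDM with 5% human serum (37 °C, 5% CO₂) were treated 30 min with test compound in DMSO. Cells (1 × 10⁶/mL) were washed twice in PBS and loaded with 5 µM DCFH-DA for 20 min at 37 °C. Oxidized DCF fluorescence was read in a multiwell plate reader.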

cells = assay: Cell cycle effect; format: cell-based; conditions: data not presented

Row | SMILES | IC (TGI) (Renal) [µM] | GI50 (full NCI 60 cell panel [1]) [µM] | IC (TGI) (full NCI 60 cell panel [1]) [µM] | IC (TGI) (Melanoma) [µM] | CC50 (full NCI 60 cell panel [1]) [µM] | IC (TGI) (Leukemia) [µM] | IC (TGI) (Breast) [µM] | IC (TGI) (Colon) [µM] | IC (TGI) (CNS) [µM] | further results
1 | COc1cc(/C=C2\C(=O)N(C)c3ccc(Cl)cc32)cc(OC)c1OC [Compound 12] | 24 | 4.5 | 21.4 | 21.4 |  |  |  |  |  | 
2 | COc1ccc2c(c1)/C(=C\c1cc(OC)c(OC)c(OC)c1)C(=O)N2C [Compound 11] | 24 |  | 21.9 | 21.9 | 89.1 | 7.6 | 21.9 |  |  | 
3 | COc1cc(/N=C2\C(=O)N(Cc3ccccc3)c3ccccc32)cc(OC)c1OC [Compound 19] |  |  |  |  |  |  |  |  |  | growth inhibition in the one-dose screen (full NCI 60 cell panel [2]; RXF 393, CCRF-CEM, RPMI-8226 and HOP-92 cells, 10^−5 M, data not shown): growth inhibition; cytotoxic activity in the preliminary one-dose test (full NCI 60 cell panel [2]; single concentration 10^−5 M, 48 h incubation): lack of cytotoxic activity
4 | COc1ccc(CN2C(=O)/C(=C\c3cc(OC)c(OC)c(OC)c3)c3ccccc32)cc1 [Compound 14] | 9.1 | 2.1 | 9.3 | 4.5 | 35.5 |  |  | 3.6 |  | IC (TGI) (NSCLC): 9.3 µM
5 | COc1cc(/C=C2\C(=O)Nc3cc(OC(F)(F)F)ccc32)cc(OC)c1OC [Compound 9] |  | 2.7 | 12.3 |  |  |  | 8.7 |  | 7.4 | 
6 | COc1cc(/C=C2\C(=O)Nc3ccc(N(C)C)cc32)cc(OC)c1OC [Compound 6] | 49 | 2.8 | 32.4 |  | 89.1 | 9.3 |  |  |  | IC (TGI) (Ovarian): 32.4 µM
7 | COc1ccc(OC)c2c1NC(=O)/C2=C\c1cc(OC)c(OC)c(OC)c1 [Compound 3] |  |  | 19.5 |  |  |  | 19 |  |  | 
8 | CC[C@]1(O)C[C@H]2CN(CCc3c([nH]c4ccccc34)[C@@](C(=O)OC)(c3cc4c(cc3OC)N(C=O)[C@H]3[C@@](O)(C(=O)OC)[C@H](OC(C)=O)[C@]5(CC)C=CCN6CC[C@]43[C@@H]65)C2)C1 [Vincristine, reference compound] | 19.9 |  | 10 | 7.9 |  | 15.8 | 7.9 | 4 | 6.3 | IC (TGI) (NSCLC): 15.8 µM; IC (TGI) (Prostate): 6.3 µM; IC (TGI) (Ovarian): 19.9 µM
9 | COc1cc(/C=C2\C(=O)Nc3ccc(Br)cc32)cc(OC)c1OC [Compound 5] |  | 7.9 | 67.6 | 76 |  | 49 |  |  |  | Nox4 expression (Nox4): downregulate Nox4 expression; ROS production in Nox2 silenced cells vs scrambled cells (Nox4 in B1647 cells [3]): inhibited ROS production to the same extent; ROS generation (Nox4 in B1647 cells [4]): partially inhibited
10 | COc1cc(/C=C2/C(=O)Nc3cc(C)c(O)cc32)cc(OC)c1OC [Compound 7] |  | 4.3 | 20.9 |  | 69.2 | 8.7 |  |  |  | Nox4 expression (Nox4): downregulate Nox4 expression; ROS production in Nox2 silenced cells vs scrambled cells (Nox4 in B1647 cells [3]): inhibited ROS production to the same extent; ROS generation (Nox4 in B1647 cells [4]): partially inhibited
11 | COc1cc(/C=C2\C(=O)Nc3cc(Cl)ccc32)cc(OC)c1OC [Compound 8] | 4.9 | 1.3 | 5.4 | 6.8 | 24 | 3.6 | 4.1 | 5.4 | 5 | IC (TGI) (NSCLC): 8.3 µM; proportion of cells in G2/M (cells): increased proportion of cells in G2/M; IC (TGI) (Prostate): 5.4 µM; IC (TGI) (Ovarian): 5.4 µM
12 | COc1ccc2c(c1)C(=Nc1cc(OC)c(OC)c(OC)c1)C(=O)N2 [Compound 18] |  |  |  |  |  |  |  |  |  | cytotoxic activity in the preliminary one-dose test (full NCI 60 cell panel [2]): lack of cytotoxic activity
13 | COc1ccc(CN2C(=O)/C(=C/c3cc(OC)c(OC)c(OC)c3)c3cc(OC)ccc32)cc1 [Compound 15] | 8.9 |  | 8.9 | 5.7 | 34.7 |  |  | 3.8 | 7.4 | IC (TGI) (Ovarian): 8.9 µM
14 | COc1cc(/C=C2/C(=O)N(C)c3ccc(O)cc32)cc(OC)c1OC [Compound 10] |  | 4.4 | 17.4 |  |  | 8.3 |  |  | 17.4 | IC (TGI) (Prostate): 6.3 µM
15 | COc1cc(/C=C2\C(=O)N(Cc3ccc(Cl)cc3)c3ccccc32)cc(OC)c1OC [Compound 13] | 10.7 | 2.6 | 10.7 | 8.9 | 41.7 | 4.9 |  | 5.9 |  | IC (TGI) (Prostate): 7.6 µM
